# From ChEMBL document CHEMBL1137663, “Evaluation of tigecycline penetration into colon wall tissue and epithelial lining fluid using a population pharmacokinetic model and Monte Carlo simulation” (Antimicrob Agents Chemother, 2007)
# Assays:
# [1] = Penetration ratio, ratio of AUC (0 to 24 hrs) for human colon wall tissue to AUC (0 to 24 hrs) for human serum at 75th AUC percentile curve; format: ADME
# Summary of the method: (§1)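 Penetration was expressed as steady-state tissue (colon wall or ELF) AUC0-24 divided by serum AUC0-24. AUCs came from the population model, by direct simulation with the mean parameter vector and by Monte Carlo simulation using the parameter distribution.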
# [2] = AUC (0 to 24 hrs) in human epithelial lining fluid at 50th AUC percentile curve; format: ADME, tissue-based; parameters: time < 24 hr
# Summary of the method: (§2)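 Study 1: 100-mg i.v. loading dose, then 50 mg i.v. every 12 h through day 4 (seven 30-min infusions). Drug was measured in BAL fluid by LC-MS/MS. ELF concentration was derived by urea dilution, using BAL and serum urea drawn at bronchoscopy. Values were comodeled with serum data in a population model, and Monte Carlo simulation gave steady-state AUC0-24 percentiles.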
# [3] = Penetration ratio, ratio of AUC (0 to 24 hrs) for human colon wall tissue to AUC (0 to 24 hrs) for human serum at 95th AUC percentile curve; format: ADME; summary of the method: as §1
# [4] = Volume of distribution in human serum; format: ADME, organism-based
# Summary of the method: (§3)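 Serum, ELF and colon wall concentrations were fitted simultaneously in BigNPAG. One specific-volume term estimated all tissue compartment volumes. Individual Bayesian estimates were obtained with the population-of-one utility.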
# [5] = AUC (0 to 24 hrs) in human serum at 25th AUC percentile curve; format: ADME, cell-free; parameters: time < 24 hr
# Summary of the method: (§4)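 Serum came from five studies. Study 1: serial samples over 24 h after the last of seven i.v. doses. Study 2: samples after a single 100-mg infusion. Studies 3-5: patients on 100 mg then 50 mg q12h for 5-14 days, sampled predose, at end of infusion, and at 3 and 6 h. Assay was LC-MS/MS. Population modeling plus Monte Carlo simulation gave steady-state AUC0-24 percentiles.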
# [6] = AUC (0 to 24 hrs) in human colon wall tissue at 50th AUC percentile curve; format: ADME, tissue-based; parameters: time < 24 hr
# Summary of the method: (§5)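 Study 2: a single 100-mg i.v. dose was infused over about 30 min. Colon wall was collected about 4, 8, 12 or 24 h after the infusion started. Tissue (0.20-g aliquot) was homogenized with deuterated internal standard in acetonitrile, then assayed by LC-MS/MS. Data were comodeled with serum from all five studies in BigNPAG. Monte Carlo simulation gave steady-state AUC0-24 percentiles.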
# [7] = Penetration ratio, ratio of AUC (0 to 24 hrs) for human colon wall tissue to AUC (0 to 24 hrs) for human serum at 25th AUC percentile curve; format: ADME; summary of the method: as §1
# [8] = AUC (0 to 24 hrs) in human epithelial lining fluid at 75th AUC percentile curve; format: ADME, tissue-based; parameters: time < 24 hr; summary of the method: as §2
# [9] = AUC (0 to 24 hrs) in human serum at 5th AUC percentile curve; format: ADME, cell-free; parameters: time < 24 hr; summary of the method: as §4
# [10] = AUC (0 to 24 hrs) in human colon wall tissue at 95th AUC percentile curve; format: ADME, tissue-based; parameters: time < 24 hr; summary of the method: as §5
# [11] = Volume of distribution in human lung; format: ADME, organism-based; summary of the method: as §3
# [12] = AUC (0 to 24 hrs) in human serum at 75th AUC percentile curve; format: ADME, cell-free; parameters: time < 24 hr; summary of the method: as §4
# [13] = AUC (0 to 24 hrs) in human epithelial lining fluid at 25th AUC percentile curve; format: ADME, tissue-based; parameters: time < 24 hr; summary of the method: as §2
# [14] = Penetration ratio, ratio of AUC (0 to 24 hrs) for human epithelial lining fluid to AUC (0 to 24 hrs) for human serum at 25th AUC percentile curve; format: ADME, tissue-based; summary of the method: as §1
# [15] = AUC (0 to 24 hrs) in human colon wall tissue at 75th AUC percentile curve; format: ADME, tissue-based; parameters: time < 24 hr; summary of the method: as §5
# [16] = Penetration ratio, ratio of AUC (0 to 24 hrs) for human epithelial lining fluid to AUC (0 to 24 hrs) for human serum at 95th AUC percentile curve; format: ADME, tissue-based; summary of the method: as §1
# [17] = AUC (0 to 24 hrs) in human epithelial lining fluid at 95th AUC percentile curve; format: ADME, tissue-based; parameters: time < 24 hr; summary of the method: as §2
# [18] = AUC (0 to 24 hrs) in human colon wall tissue at 5th AUC percentile curve; format: ADME, tissue-based; parameters: time < 24 hr; summary of the method: as §5
# [19] = AUC (0 to 24 hrs) in human serum at 95th AUC percentile curve; format: ADME, cell-free; parameters: time < 24 hr; summary of the method: as §4
# [20] = AUC (0 to 24 hrs) in human serum at 50th AUC percentile curve; format: ADME, cell-free; parameters: time < 24 hr; summary of the method: as §4
# [21] = Volume of distribution in human colon wall tissue; format: ADME, organism-based; summary of the method: as §3
# [22] = AUC (0 to 24 hrs) in human colon wall tissue at 25th AUC percentile curve; format: ADME, tissue-based; parameters: time < 24 hr; summary of the method: as §5
# [23] = AUC (0 to 24 hrs) in human epithelial lining fluid at 5th AUC percentile curve; format: ADME, tissue-based; parameters: time < 24 hr; summary of the method: as §2
# [24] = Protein binding in human serum; format: ADME, cell-free; settings: read-out: PB (converted)
# [25] = Penetration ratio, ratio of AUC (0 to 24 hrs) for human epithelial lining fluid to AUC (0 to 24 hrs) for human serum at 5th AUC percentile curve; format: ADME, tissue-based; summary of the method: as §1
# [26] = Penetration ratio, ratio of AUC (0 to 24 hrs) for human colon wall tissue to AUC (0 to 24 hrs) for human serum at 5th AUC percentile curve; format: ADME; summary of the method: as §1
# [27] = Penetration ratio, ratio of AUC (0 to 24 hrs) for human colon wall tissue to AUC (0 to 24 hrs) for human serum at 50th AUC percentile curve; format: ADME; summary of the method: as §1
# [28] = Penetration ratio, ratio of AUC (0 to 24 hrs) for human epithelial lining fluid to AUC (0 to 24 hrs) for human serum at 50th AUC percentile curve; format: ADME, tissue-based; summary of the method: as §1
# [29] = Clearance in human serum; format: ADME, organism-based; summary of the method: as §3
# [30] = Penetration ratio, ratio of AUC (0 to 24 hrs) for human epithelial lining fluid to AUC (0 to 24 hrs) for human serum at 75th AUC percentile curve; format: ADME, tissue-based; summary of the method: as §1
structure (smiles),measurement,setting,value
CN(C)c1cc(NC(=O)CNC(C)(C)C)c(O)c2c1C[C@H]1C[C@H]3[C@H](N(C)C)C(O)=C(C(N)=O)C(=O)[C@@]3(O)C(O)=C1C2=O [TIGECYCLINE],Kp,[1],3.91
same,AUC(0-t) at 24 h,[2],9.03 µg·h/mL
same,Kp,[3],199
same,Vd,[4],30.9 L
same,AUC(0-t) at 24 h,[5],5.09 µg·h/mL
same,AUC(0-t) at 24 h,[6],15.6 µg·h/mL
same,Kp,[7],0.683
same,AUC(0-t) at 24 h,[8],22.3 µg·h/mL
same,AUC(0-t) at 24 h,[9],4.84 µg·h/mL
same,AUC(0-t) at 24 h,[10],3370 µg·h/mL
same,Vd,[11],35.2 L
same,AUC(0-t) at 24 h,[12],8.72 µg·h/mL
same,AUC(0-t) at 24 h,[13],5.19 µg·h/mL
same,Kp,[14],0.823
same,AUC(0-t) at 24 h,[15],30.4 µg·h/mL
same,Kp,[16],5.23
same,AUC(0-t) at 24 h,[17],32.4 µg·h/mL
same,AUC(0-t) at 24 h,[18],1.65 µg·h/mL
same,AUC(0-t) at 24 h,[19],18.5 µg·h/mL
same,AUC(0-t) at 24 h,[20],6.16 µg·h/mL
same,Vd,[21],50.5 L
same,AUC(0-t) at 24 h,[22],6.44 µg·h/mL
same,AUC(0-t) at 24 h,[23],4.3 µg·h/mL
same,fraction unbound,[24],0.29
same,Kp,[25],0.561
same,Kp,[26],0.16
same,Kp,[27],1.73
same,Kp,[28],1.15
same,clearance,[29],243 mL/min
same,Kp,[30],2.45
